As usually defined, the IC50 is the concentration needed to halve the response being measured. As usually defined, the Ki is a dissociation constant, usually derived from enzyme kinetics or from competition with a known ligand. A high value points to lower affinity.

Two compounds from BindingDB's records for doi:10.1016/j.bmc.2012.05.040 (Imperial College, 2012) can be followed below.

The target of assay [1] is Phosphatidylinositol 3,4,5-trisphosphate 3-phosphatase and dual-specificity protein phosphatase PTEN (Homo sapiens, UniProt P60484). Description: Inhibition of human PTEN using 3-O-Methylfluorescein phosphate as substrate incubated for 10 mins prior to substrate addition by fluorometry. In a few lines:
(§1)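 OMFP phosphatase assay, 20 °C, in 100 mM Tris pH 7.4 with 2 mM DTT. OMFP is taken from a 20 mM DMSO stock and diluted in 1% DMSO. It is used near each enzyme's KM, which is determined beforehand. Enzyme and arylstibonate are preincubated 10 min at RT, then OMFP is added. OMF release is read by fluorescence (ex 485, em 525 nm). Dose-response curves give IC50.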

Assay [2] deals with Dual specificity protein phosphatase 3 (Homo sapiens, UniProt P51452). Description: Inhibition of human recombinant His-tagged VHR using 3-O-Methylfluorescein phosphate as substrate incubated for 10 mins prior to substrate addition by fluorometry. In a few lines: as §1
The target of assay [3] is T1, Receptor-type tyrosine-protein phosphatase beta (Homo sapiens, UniProt P23467). Description: Inhibition of PTP-beta receptor using 3-O-Methylfluorescein phosphate as substrate incubated for 10 mins prior to substrate addition by fluorometry. In short, it runs like this:
as §1

Assay [4] deals with T2, Dual specificity protein phosphatase 6 (Homo sapiens, UniProt Q16828).
T2 sequence (Q16828 whole entry): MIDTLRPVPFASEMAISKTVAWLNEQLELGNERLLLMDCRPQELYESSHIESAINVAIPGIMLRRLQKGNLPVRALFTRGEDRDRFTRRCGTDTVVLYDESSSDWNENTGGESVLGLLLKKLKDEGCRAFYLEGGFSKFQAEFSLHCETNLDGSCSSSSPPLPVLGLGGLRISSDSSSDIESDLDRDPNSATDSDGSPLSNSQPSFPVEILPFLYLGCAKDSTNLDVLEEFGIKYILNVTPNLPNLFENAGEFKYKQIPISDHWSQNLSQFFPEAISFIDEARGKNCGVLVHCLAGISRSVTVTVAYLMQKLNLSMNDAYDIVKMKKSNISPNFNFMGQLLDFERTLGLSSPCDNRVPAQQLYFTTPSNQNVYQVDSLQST
Description: Inhibition of MKP3 using 3-O-Methylfluorescein phosphate as substrate incubated for 10 mins prior to substrate addition by fluorometry. In short, it runs like this: as §1

Assay [5] concerns the target T3, Tyrosine-protein phosphatase non-receptor type 1 (Homo sapiens, UniProt P18031).
T3 sequence (P18031 whole entry): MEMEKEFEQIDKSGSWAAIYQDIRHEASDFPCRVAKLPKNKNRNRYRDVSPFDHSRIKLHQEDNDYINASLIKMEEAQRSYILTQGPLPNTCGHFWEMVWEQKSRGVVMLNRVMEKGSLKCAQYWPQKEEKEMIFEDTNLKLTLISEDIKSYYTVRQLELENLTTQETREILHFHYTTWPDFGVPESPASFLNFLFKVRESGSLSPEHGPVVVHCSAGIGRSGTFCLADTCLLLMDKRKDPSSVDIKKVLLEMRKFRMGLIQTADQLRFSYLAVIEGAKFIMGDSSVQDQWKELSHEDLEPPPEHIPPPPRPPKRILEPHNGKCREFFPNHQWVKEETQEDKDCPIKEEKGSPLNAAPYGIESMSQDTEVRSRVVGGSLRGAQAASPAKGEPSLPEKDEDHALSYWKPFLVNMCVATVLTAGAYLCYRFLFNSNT
In words: Inhibition of PTP1B using 3-O-Methylfluorescein phosphate as substrate incubated for 10 mins prior to substrate addition by fluorometry. In short, it runs like this: as §1

Assay [6] has as its target T1, Receptor-type tyrosine-protein phosphatase beta. In words: Inhibition of PTP-beta receptor using […] as substrate by colorimetric analysis.
Assay [7] concerns the target T4, M-phase inducer phosphatase 1 (Homo sapiens, UniProt P30304).
T4 sequence (P30304 whole entry): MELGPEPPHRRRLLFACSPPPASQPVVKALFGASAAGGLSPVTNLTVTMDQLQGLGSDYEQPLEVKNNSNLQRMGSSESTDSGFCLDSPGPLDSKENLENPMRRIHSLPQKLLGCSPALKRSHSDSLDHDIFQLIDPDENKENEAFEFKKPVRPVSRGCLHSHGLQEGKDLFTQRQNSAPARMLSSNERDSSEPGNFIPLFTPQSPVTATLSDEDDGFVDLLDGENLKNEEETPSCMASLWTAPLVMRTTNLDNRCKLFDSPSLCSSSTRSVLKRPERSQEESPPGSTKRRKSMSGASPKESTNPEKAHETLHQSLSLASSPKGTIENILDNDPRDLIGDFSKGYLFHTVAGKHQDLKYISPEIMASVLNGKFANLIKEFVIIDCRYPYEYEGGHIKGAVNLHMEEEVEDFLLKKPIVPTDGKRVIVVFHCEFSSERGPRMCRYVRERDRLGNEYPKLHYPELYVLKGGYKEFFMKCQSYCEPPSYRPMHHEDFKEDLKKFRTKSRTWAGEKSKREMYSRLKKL
In words: Inhibition of N-terminal His-tagged Cdc25a catalytic domain expressed in Escherichia coli BL21(DE3) using 3-O-Methylfluorescein phosphate as substrate by secondary plot analysis. In a few lines: (§2)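 Steady-state kinetics of the Cdc25a and Cdc25b catalytic domains with varying OMFP and several arylstibonate concentrations. Run at 20 °C in 100 mM Tris pH 7.4 with 2 mM DTT, after a 10 min RT enzyme–inhibitor preincubation. Fluorescence read at ex 485/em 525 nm. Michaelis–Menten plots give apparent Km and Vmax; secondary plots give Ki.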

Assay [8] concerns the target T5, Phosphatidylglycerophosphatase and protein-tyrosine phosphatase 1 (Homo sapiens, UniProt Q8WUK0).
T5 sequence (Q8WUK0 whole entry): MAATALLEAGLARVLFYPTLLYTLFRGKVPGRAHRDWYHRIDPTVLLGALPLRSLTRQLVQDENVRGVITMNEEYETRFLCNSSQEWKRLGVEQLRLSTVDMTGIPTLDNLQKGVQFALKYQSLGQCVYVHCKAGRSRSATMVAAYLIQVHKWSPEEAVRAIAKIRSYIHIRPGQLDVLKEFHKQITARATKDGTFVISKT
In words: Inhibition of PTPMT1 using 3-O-Methylfluorescein phosphate as substrate incubated for 10 mins prior to substrate addition by fluorometry. In a few lines:
as §1

Assay [9] deals with T4, M-phase inducer phosphatase 1. In words: Inhibition of N-terminal His-tagged Cdc25a catalytic domain expressed in Escherichia coli BL21(DE3) using 3-O-Methylfluorescein phosphate as substrate incubated for 10 mins prior to substrate addition by fluorometry. In short, it runs like this:
as §1

In assay [10] the target is T6, M-phase inducer phosphatase 2 (Homo sapiens, UniProt P30305).
T6 sequence (P30305 whole entry): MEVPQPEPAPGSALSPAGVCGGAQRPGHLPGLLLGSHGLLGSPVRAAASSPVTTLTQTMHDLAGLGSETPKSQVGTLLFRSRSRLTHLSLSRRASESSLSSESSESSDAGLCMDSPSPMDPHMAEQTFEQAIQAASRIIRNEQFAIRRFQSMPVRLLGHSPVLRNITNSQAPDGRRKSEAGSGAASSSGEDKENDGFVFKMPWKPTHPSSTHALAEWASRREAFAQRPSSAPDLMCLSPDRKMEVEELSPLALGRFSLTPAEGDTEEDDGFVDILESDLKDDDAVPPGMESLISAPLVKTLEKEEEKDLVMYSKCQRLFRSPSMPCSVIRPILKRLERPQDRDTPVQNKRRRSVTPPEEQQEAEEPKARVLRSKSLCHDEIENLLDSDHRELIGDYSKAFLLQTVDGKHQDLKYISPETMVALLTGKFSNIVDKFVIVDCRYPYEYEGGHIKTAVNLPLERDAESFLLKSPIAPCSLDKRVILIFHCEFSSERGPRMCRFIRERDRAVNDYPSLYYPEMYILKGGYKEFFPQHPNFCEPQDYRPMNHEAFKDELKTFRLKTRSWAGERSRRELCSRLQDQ
In words: Inhibition of N-terminal His-tagged Cdc25b catalytic domain expressed in Escherichia coli BL21(DE3) using 3-O-Methylfluorescein phosphate as substrate incubated for 10 mins prior to substrate addition by fluorometry. In a few lines:
as §1

For assay [11], the target named is T7, M-phase inducer phosphatase 3 (Homo sapiens, UniProt P30307).
T7 sequence (P30307 whole entry): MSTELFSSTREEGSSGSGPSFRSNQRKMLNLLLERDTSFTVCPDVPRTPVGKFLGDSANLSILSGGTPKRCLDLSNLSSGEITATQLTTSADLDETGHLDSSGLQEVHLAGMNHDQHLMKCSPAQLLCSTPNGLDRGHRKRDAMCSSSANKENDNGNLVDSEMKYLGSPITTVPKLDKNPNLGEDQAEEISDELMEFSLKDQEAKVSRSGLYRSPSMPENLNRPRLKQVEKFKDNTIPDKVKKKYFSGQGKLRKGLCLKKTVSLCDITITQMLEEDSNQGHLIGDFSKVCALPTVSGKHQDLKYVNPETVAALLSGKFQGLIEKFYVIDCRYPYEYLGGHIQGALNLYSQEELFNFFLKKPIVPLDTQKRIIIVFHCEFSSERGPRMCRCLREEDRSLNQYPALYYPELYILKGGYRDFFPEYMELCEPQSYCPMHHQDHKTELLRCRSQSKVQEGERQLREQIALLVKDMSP
Description: Inhibition of N-terminal His-tagged Cdc25c catalytic domain expressed in Escherichia coli BL21(DE3) using 3-O-Methylfluorescein phosphate as substrate incubated for 10 mins prior to substrate addition by fluorometry. In a few lines:
as §1

In assay [12] the target is T6, M-phase inducer phosphatase 2. In words: Inhibition of N-terminal His-tagged Cdc25b catalytic domain expressed in Escherichia coli BL21(DE3) using 3-O-Methylfluorescein phosphate as substrate by secondary plot analysis. In a few lines:
as §2

Structures are written as SMILES.

T1 sequence (P23467 whole entry): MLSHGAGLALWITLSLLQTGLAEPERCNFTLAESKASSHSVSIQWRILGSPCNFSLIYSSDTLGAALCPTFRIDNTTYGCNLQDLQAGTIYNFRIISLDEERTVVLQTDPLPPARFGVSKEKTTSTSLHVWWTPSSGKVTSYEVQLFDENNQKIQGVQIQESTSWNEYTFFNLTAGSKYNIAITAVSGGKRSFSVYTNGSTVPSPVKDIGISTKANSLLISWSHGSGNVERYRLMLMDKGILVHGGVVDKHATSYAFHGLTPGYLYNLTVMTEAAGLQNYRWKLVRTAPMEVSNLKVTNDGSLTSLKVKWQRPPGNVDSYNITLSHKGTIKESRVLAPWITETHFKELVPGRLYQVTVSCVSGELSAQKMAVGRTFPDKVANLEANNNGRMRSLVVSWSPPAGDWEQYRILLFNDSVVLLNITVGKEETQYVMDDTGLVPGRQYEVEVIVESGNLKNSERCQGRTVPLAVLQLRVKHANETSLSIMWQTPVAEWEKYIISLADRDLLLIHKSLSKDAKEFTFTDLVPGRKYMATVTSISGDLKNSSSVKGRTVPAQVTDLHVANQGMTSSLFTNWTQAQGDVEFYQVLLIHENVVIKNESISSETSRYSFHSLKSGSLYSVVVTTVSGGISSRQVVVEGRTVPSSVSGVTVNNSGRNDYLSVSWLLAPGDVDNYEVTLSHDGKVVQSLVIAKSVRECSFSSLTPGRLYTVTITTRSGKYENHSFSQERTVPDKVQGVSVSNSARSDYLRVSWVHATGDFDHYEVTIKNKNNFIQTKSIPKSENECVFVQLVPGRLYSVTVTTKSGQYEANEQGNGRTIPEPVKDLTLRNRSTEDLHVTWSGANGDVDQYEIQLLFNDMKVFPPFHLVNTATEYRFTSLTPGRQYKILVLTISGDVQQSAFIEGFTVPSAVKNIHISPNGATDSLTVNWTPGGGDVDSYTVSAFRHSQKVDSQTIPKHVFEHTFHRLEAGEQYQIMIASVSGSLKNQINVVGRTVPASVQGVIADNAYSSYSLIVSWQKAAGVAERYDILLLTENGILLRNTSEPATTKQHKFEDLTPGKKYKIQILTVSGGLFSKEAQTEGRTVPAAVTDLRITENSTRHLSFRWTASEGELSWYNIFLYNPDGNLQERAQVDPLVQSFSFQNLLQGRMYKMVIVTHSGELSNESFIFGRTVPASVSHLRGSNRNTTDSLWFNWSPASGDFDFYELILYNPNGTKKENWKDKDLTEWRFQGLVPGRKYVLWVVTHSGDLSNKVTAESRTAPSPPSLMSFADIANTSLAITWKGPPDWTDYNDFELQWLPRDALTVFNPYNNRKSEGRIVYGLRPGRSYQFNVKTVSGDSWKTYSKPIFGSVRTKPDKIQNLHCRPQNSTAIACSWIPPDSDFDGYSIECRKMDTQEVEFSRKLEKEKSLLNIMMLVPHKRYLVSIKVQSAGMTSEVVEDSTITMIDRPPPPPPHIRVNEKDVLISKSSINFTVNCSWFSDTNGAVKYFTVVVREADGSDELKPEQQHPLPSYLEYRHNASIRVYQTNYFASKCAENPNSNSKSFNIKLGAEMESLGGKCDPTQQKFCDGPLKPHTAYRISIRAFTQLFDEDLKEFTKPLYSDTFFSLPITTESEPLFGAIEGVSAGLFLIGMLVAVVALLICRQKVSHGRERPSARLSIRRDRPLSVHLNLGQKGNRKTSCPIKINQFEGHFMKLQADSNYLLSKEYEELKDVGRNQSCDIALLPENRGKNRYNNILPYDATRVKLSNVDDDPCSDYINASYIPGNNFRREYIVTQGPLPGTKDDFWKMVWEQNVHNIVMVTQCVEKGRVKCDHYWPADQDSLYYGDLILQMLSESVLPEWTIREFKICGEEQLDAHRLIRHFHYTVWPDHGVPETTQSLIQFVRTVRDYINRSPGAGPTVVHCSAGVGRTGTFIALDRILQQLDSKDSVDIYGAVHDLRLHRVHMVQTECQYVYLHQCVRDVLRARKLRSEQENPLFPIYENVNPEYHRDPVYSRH
Phosphatidylinositol 3,4,5-trisphosphate 3-phosphatase and dual-specificity protein phosphatase PTEN, sequence (P60484 whole entry): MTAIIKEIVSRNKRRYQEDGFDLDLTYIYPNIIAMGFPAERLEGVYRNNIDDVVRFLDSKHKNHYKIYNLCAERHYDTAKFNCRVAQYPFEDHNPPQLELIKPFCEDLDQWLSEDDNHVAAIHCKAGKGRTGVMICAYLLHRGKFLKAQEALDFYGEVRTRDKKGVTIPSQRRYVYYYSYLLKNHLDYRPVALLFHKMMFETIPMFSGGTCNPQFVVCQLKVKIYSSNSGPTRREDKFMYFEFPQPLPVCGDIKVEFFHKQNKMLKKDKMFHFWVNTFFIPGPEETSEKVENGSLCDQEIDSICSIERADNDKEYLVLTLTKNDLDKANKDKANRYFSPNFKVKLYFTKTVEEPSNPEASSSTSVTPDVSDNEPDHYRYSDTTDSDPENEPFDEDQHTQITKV
Dual specificity protein phosphatase 3, sequence (P51452 whole entry): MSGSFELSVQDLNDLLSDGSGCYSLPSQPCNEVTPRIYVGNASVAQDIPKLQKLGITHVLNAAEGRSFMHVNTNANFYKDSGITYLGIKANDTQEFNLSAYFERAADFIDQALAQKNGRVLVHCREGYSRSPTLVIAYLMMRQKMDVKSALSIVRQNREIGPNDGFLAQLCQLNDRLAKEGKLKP

As for `O=C(O)/C=C/c1ccc[c]([Sb](=[O])([OH])[OH])c1` [(2E)-3-{3-[dihydroxy(oxo)--stibanyl]phenyl}prop-2-enoic acid], the concentration for half-maximal inhibition (IC50) in [1] was 10 µM; in assay [2] it was more than 10 µM; in assay [3], 0.77 µM; in [4], more than 10 µM; in assay [5] it was 7.93 µM; in assay [6], 0.1 µM. For the same compound, the half-maximal inhibitory concentration (IC50) in [8] was 1.62 µM; in assay [9], 0.11 µM; in assay [10], 0.6 µM; in assay [11], more than 10 µM. For the same compound, the inhibitory constant (Ki) in assay [7] was determined as 0.072 µM; in [12], 0.369 µM.
For `O=C(O)CCc1ccc[c]([Sb](=[O])([OH])[OH])c1`, the IC50 was 8.87 µM in [1]; more than 100 µM in assay [2]; 1.62 µM in assay [3]; more than 100 µM in assay [4]; more than 100 µM in assay [5]; 0.1 µM in [6]. Further, the IC50 in assay [8] is 13.4 µM; in assay [9] it was 3.15 µM; in assay [10], 5.67 µM; in [11], more than 100 µM. For the same compound, the Ki in [7] worked out at 1.7 µM; in [12] it was 4.7 µM.
